Experiments:
Plasmodium falciparum = assay: Antiplasmodial activity against Plasmodium falciparum W2 after 24 hrs by [3H]hypoxanthine incorporation assay; type: functional, organism-based
Summary of the method: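 Chloroquine-resistant, mefloquine-sensitive W2 clone grown in human O+ erythrocytes in RPMI 1640 with 10% human plasma; 1–2% parasitemia, 2.5% hematocrit. Five concentrations in 4% DMSO in hypoxanthine-free RPMI, 24 h. [3H]-hypoxanthine uptake vs untreated wells; IC50 from triplicates, mefloquine standard.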

[1] = Cytotoxicity against BALB/c mouse splenocyte by [3H]thymidine incorporation assay; type: cell-based
Summary of the method: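 Splenocytes (5 × 10^6 per well) in DMEM with 10% FCS and 50 µg/mL gentamycin; tested at 1.1, 3.3, 11, 33 and 100 µg/mL in triplicate with 3H-thymidine (1 µCi per well), 24 h, 37 °C, 5% CO2. Value is highest non-cytotoxic concentration, i.e. reducing incorporation by under 10% versus untreated.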

Entamoeba histolytica = assay: Antiamoebic activity against Entamoeba histolytica HM1:IMSS after 72 hrs by microplate method; type: functional, organism-based; conditions: HM-1:IMSS
Summary of the method: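 Trophozoites grown in TYI-S-33 medium; samples dissolved in DMSO then medium to 1 mg/mL, diluted to 0.1 mg/mL, twofold serial dilutions in plate; final DMSO ≤0.1%. 10^5 organisms/mL added, plate gassed with nitrogen 10 min, 37 °C for 72 h. OD at 490 nm; % inhibition vs log dose, linear regression for IC50. Triplicates, repeated thrice; metronidazole standard.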

[2] = Inhibition of beta-hematin formation after 18 hrs by microtiter plate assay; type: functional

Row | Structure (SMILES) | IC50 (Plasmodium falciparum) | highest non-cytotoxic concentration [1] | IC50 (Entamoeba histolytica) | IC50 [2]
1 | S=C(N/N=C/c1ccco1)N1CCCCCC1 | 35.8 µM | > 100 µg/mL | 12.1 µM | –
2 | CC1CCN(C(=S)N/N=C/c2ccco2)CC1 | 36.2 µM | 100 µg/mL | 8.02 µM | –
3 | CN(C(=S)N/N=C/c1ccco1)C1CCCCC1 | 21.8 µM | > 100 µg/mL | 9.07 µM | –
4 | OC(c1cc(C(F)(F)F)nc2c(C(F)(F)F)cccc12)C1CCCCN1 (centres undefined) [MEFLOQUINE] | 0.039 µM | – | – | –
5 | CCN(CC)CCCC(C)Nc1ccnc2cc(Cl)ccc12.O=P(O)(O)O.O=P(O)(O)O (centres undefined) [CHLOROQUINE PHOSPHATE] | – | – | – | 1.3 µg/mL
6 | S=C(N/N=C/c1ccco1)NC1CCCCC1 | 20.3 µM | 33 µg/mL | 10.1 µM | –
